What was measured:
[1] = test system: STAT3 promoter activity; experiment: STAT3 dual luciferase reporter assay; assay type: cell-based, human; conditions: 24 h pre-treatment
Method in brief: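 MDA-MB-231 cells were transiently transfected with the pSTAT3-Luc reporter vector and pretreated with test compound at different concentrations for 24 h. STAT3 promoter activity was then read by luciferase.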

[2] = test system: MDA-MB-231 breast cancer cells; experiment: Cellular morphological changes under light microscopy; assay type: cell-based, human; conditions: MDA-MB-231, 48 h, 1 μM, 5 μM and 10 μM
[3] = test system: MDA-MB-231 breast cancer cells; experiment: Annexin V-based flow cytometry apoptosis measurement; assay type: cell-based, human; conditions: MDA-MB-231, dose-dependent
[4] = test system: STAT3; experiment: Western blot of total and phosphorylated STAT3 in MDA-MB-231 cells; assay type: cell-based, human; conditions: MDA-MB-231, 24 h
Method in brief: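 MDA-MB-231 cells were treated with different doses of test compound for 24 h, then probed by Western blot for total STAT3 and Tyr-705 phospho-STAT3. Bands were quantified by densitometry over three independent experiments, with significance at p < 0.05 and p < 0.01.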

[5] = test system: human breast and pancreatic cancer cell lines; experiment: MTS proliferation assays, statements over the cell line panel; assay type: cell-based; conditions: for antiproliferative activity (in words): MCF-7, MDA-MB-231, AsPC1, Panc-1, MTS assays
[6] = test system: caspase-3; experiment: Western blot of cleaved caspase-3 in MDA-MB-231 cells; assay type: cell-based, human; conditions: MDA-MB-231, Western blot
Method in brief: (§1)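 Protein expression in MDA-MB-231 cells was analysed by Western blot after treatment with test compound. Band intensities were quantified by densitometry over three independent experiments, with significance marked at p < 0.05 and p < 0.01.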

[7] = test system: MDA-MB-231 xenograft tumors; experiment: MDA-MB-231 xenograft tumor growth model; assay type: in vivo, mice
[8] = test system: cyclin D1; experiment: Western blot of cyclin D1 in MDA-MB-231 cells; assay type: cell-based, human; conditions: MDA-MB-231, Western blot
Method in brief: as §1

[9] = Signs of toxicity in mice; assay type: in vivo; conditions: 75 mg/kg

With `O=C(Nc1ccc([N+](=O)[O-])cc1Cl)c1cc(Cl)ccc1O` [Compound 1, niclosamide, reference compound] as the molecule, how does the “STAT3 promoter activity (in words)” value ([1]; 20 μM, MDA-MB-231) read?
The value was “suppressed”.

And the “cell proliferation and apoptosis with cellular morphological changes” value [2]?
Its value is “significantly inhibited cell proliferation and induced apoptosis”.

What about the “apoptosis (annexin V, flow cytometry)” value [3] of the same molecule?
Its value is “activated apoptosis”.

What about the “phosphorylated STAT3 (p-STAT3) at Tyr-705” value [4] of the same molecule?
The value was “suppressed”.

And the “total STAT3 level” value [4]?
Its value is “reduced”.

For `O=C(Nc1ccc([N+](=O)[O-])cc1Cl)c1cc(Cl)ccc1OCCF` [Compound 3], which “antiproliferative activity (in words)” value [5] is on record?
The value was “no significant effects”.

For `CN1CCC(Oc2ccc(Cl)cc2C(=O)Nc2ccc([N+](=O)[O-])cc2Cl)CC1` [Compound 4], which “fold loss of antiproliferative activity in comparison with analogue 10” value ([5]; vs analogue 10) is on record?
The value was 10 fold.

For `O=C(Nc1ccc([N+](=O)[O-])cc1Cl)c1cc(Cl)ccc1OC1CCNCC1` [Compound 10], which “cell proliferation and apoptosis with cellular morphological changes” value [2] is on record?
The value was “significantly inhibited cell proliferation and induced apoptosis”.

With `NCCOc1ccc(Cl)cc1C(=O)Nc1ccc([N+](=O)[O-])cc1Cl` [Compound 11] as the molecule, how does the “decrease of STAT3 promoter activity” value ([1]; 10 μM, MDA-MB-231, compared with control) read?
The value was “approximately 32%”.

And the “cell proliferation and apoptosis with cellular morphological changes” value [2]?
The value was “significantly inhibited cell proliferation and induced apoptosis”.

What about the “apoptosis (annexin V, flow cytometry)” value [3] of the same molecule?
The value was “activated apoptosis”.

What about the “cleaved caspase-3” value [6] of the same molecule?
The value was “induced”.

And the “inhibition of xenograft tumor growth, i.p.” value ([7]; 7.5 mg/kg i.p., compared with 12.5 mg/kg niclosamide)?
Its value is “better effect in inhibiting tumor growth”.

What about the “growth of xenograft tumors, oral administration” value ([7]; 25 mg/kg p.o., more efficacious than niclosamide at 75 mg/kg) of the same molecule?
Its value is “significantly reduced”.

And the “xenograft tumor growth in vivo (both i.p. & p.o.)” value ([7]; nude mice bearing MDA-MB-231 xenografts)?
Its value is “significantly suppressed”.

What about the “cyclin D1” value [8] of the same molecule?
Its value is “downregulated”.

What about the signs of toxicity [9] of the same molecule?
Its signs of toxicity is “did not show significant signs of toxicity”.

What about the “phosphorylated STAT3 (p-STAT3) at Tyr-705” value [4] of the same molecule?
The value was “suppressed”.

And the “total STAT3 level” value [4]?
Its value is “reduced”.

With `CS(=O)(=O)Nc1ccc(NC(=O)c2cc(Cl)ccc2OC2CCNCC2)c(Cl)c1` [Compound 19] as the molecule, how does the “antiproliferative activity (in words)” value [5] read?
Its value is “significant loss of the antiproliferative activity”.

For `CC(=O)Nc1ccc(NC(=O)c2cc(Cl)ccc2OC2CCNCC2)c(Cl)c1` [Compound 20], which “antiproliferative activity (in words)” value [5] is on record?
The value was “significant loss of the antiproliferative activity”.

Source: publication PMC3583367 (ACS medicinal chemistry letters, 2013)
